Compound activity: PubChem BioAssay, The Scripps Research Institute Molecular Screening Center
In the library only some 2.9% were active in any assay of this set; here they are far more common.
CHO parental Ca = signal in parental CHO cells, OX1R antagonist counter-screen; parental CHO-K1, ATP-induced calcium, Fluo-8 fluorescence; inhibition, % at 5.6 µM; 330,000 tested, 0.63% active; AID 463079;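 active = inhibition above that plate's mean sample inhibition plus 3 SD, cut at about 26% in these data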
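Assay system: parental CHO cells; Read-out basis: percent inhibition of ATP-evoked calcium rise, normalized to controls; Benchmarks: ATP and no-ATP DMSO wells; Compound dosing: single nominal dose of 5.6 µM per compound; Signal: Fluo-8 calcium dye fluorescence; Also added: ATP as calcium-mobilizing challenge; Repeats: singlicate.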
OX1R antag-1 = OX1R (human) antagonism; OX1R-expressing cells, FRET antagonist read-out; 330,000 tested, 1.8% active; AID 485270; inhibition, % at 6.6 µM; O43613; in the data active = inhibition mostly above about 38%, no sharp cut-off; inactive = mostly below about 40%
Target sequence (O43613 whole entry, looked up): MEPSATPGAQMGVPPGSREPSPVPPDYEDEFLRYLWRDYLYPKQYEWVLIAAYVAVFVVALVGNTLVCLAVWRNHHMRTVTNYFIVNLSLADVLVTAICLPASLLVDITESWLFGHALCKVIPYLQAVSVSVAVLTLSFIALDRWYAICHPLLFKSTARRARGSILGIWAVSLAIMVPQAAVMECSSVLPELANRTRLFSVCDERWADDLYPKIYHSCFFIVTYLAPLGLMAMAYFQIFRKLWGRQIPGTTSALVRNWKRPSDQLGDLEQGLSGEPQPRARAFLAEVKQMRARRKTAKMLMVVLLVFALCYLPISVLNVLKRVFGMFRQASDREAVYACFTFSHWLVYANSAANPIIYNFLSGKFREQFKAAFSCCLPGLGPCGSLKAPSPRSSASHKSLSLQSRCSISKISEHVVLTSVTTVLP
M1 PAM parental = M1 PAM counterscreen hit in parental CHO-K1 cells; ATP EC20, Fluo-8 calcium fluorescence; 0% at ATP EC20, 100% at ATP max; activation, % at 3 µM; 360,000 tested, 0.02% active; AID 602247;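 active = activation above the run cutoff, the mean activation of all test compounds plus 3 SD, cut at about 40% in these data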;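 also: peak over basal fluorescence ratio in a 140 s read after ATP addition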
CHO-K1 Ca antag = counter-screen for M1 antagonists: effect in parental CHO-K1 cells. inhibition, % at 3 µM. 360,000 tested, 0.6% active. AID 602250. ATP-induced calcium, Fluo-8 fluorescence;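 active = inhibition above a per-plate cutoff, the plate's mean sample inhibition plus 3 SD, cut at about 24% in these data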
OX1R antag-2 = blocks the human orexin 1 receptor | inhibition, % at 5 µM | CHO/OX1R cells, Fluo-8 calcium fluorescence, orexin A | 330,000 tested, 0.43% active;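 active = inhibition above its plate's threshold, mean inhibition of all tested compounds on the plate plus 3 SD, cut at about 37% in these data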
CHO-K1 Ca ag = M1 agonist counterscreen hit in parental CHO-K1 cells | Fluo-8 calcium fluorescence; scaled to maximal ATP response, vehicle zero | activation, % at 3 µM | 360,000 tested, 0.48% active | AID 602248; in the data active = activation above about 15%;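 also: untransfected CHO-K1 host cells lacking M1 receptor as counterscreen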
OX1R HTRF conf = OX1R (human) antagonism, HTRF confirmed; shares compounds with OX1R antag-1; OX1R-expressing cells, HTRF antagonist assay; inhibition, % at 6.6 µM; 1,800 tested, 49% active; AID 492964; in the data active = inhibition above about 55%;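 also: CHO cells expressing OX1R stimulated with orexin A at about EC80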
CHO-K1 HTRF cnt = signal in parental CHO-K1 cells, OX1R antagonist counter-screen | shares compounds with OX1R antag-1 | HTRF counterscreen | inhibition, % at 6.6 µM | 1,800 tested, 48% active | AID 493232; in the data active = inhibition above about 17%
Of the large screens only hits and unclear results are named; the others gave an inactive call (follow-up assays come after a bar, where shown).

O=C1c2ccc([N+](=O)[O-])cc2C(=O)N1c1ccc([N+](=O)[O-])cn1	OX1R antag-1 95 | OX1R HTRF conf inactive | CHO-K1 HTRF cnt 63
Cc1cccc(C(=O)Oc2ccccc2C(=O)N2CCOCC2)c1	none
O=C(Nc1cccc(S(=O)(=O)N2CCCCC2)c1)c1ccccc1NS(=O)(=O)c1ccc(F)cc1	none
COc1ccc(CCN2C(=O)c3cccnc3C2=O)cc1OC	OX1R antag-1 82 | OX1R HTRF conf inactive | CHO-K1 HTRF cnt 21
Cn1c(=O)c2c(nc(Oc3ccccc3Br)n2C)n(C)c1=O	none (no result: CHO parental Ca, OX1R antag-1, OX1R antag-2)
CN(CCO)c1cc(N2CCC3(CC2)OCCO3)c2nonc2c1[N+](=O)[O-]	OX1R antag-1 128.8 | OX1R HTRF conf 60.0 | CHO-K1 HTRF cnt 56.0
Cc1cc(C)n2[nH]c(=O)c(N=Nc3ccccc3)c2n1	OX1R antag-1 188 | OX1R HTRF conf inactive | CHO-K1 HTRF cnt 86
CCOC(=O)c1ccc(S(=O)(=O)N2CCN(C(=O)c3cc(=O)c4ccccc4o3)CC2)cc1	none
Nc1ccc2c(c1)C(=O)C(=O)c1ccccc1-2	OX1R antag-1 active | OX1R HTRF conf 83 | CHO-K1 HTRF cnt 41
Cc1ccccc1C(=O)Nc1ccc2nc3n(c(=O)c2c1)CCCC3	none
CCN1CCCC1CNC(=O)C1CCCN(S(=O)(=O)c2cccc3nsnc23)C1 (stereo not drawn)	OX1R antag-1 118.3 | OX1R HTRF conf inactive | CHO-K1 HTRF cnt 61.6
O=C(CN(Cc1ccco1)C(=O)CNS(=O)(=O)c1ccc(F)cc1)NCc1ccco1	none
C/C(=N\Nc1nnc2c3ccccc3n(C)c2n1)c1ccc(C)o1	OX1R antag-1 93.2 | OX1R HTRF conf 96.5 | CHO-K1 HTRF cnt 17.3
O=C1c2cc([N+](=O)[O-])cc3cc([N+](=O)[O-])cc(c23)C(=O)N1c1ccccn1	OX1R antag-1 82 | OX1R HTRF conf 73 | CHO-K1 HTRF cnt 114
O=C(CSc1nnc2nnc3ccccc3n12)N1CCOCC1	OX1R antag-1 94 | OX1R HTRF conf 72 | CHO-K1 HTRF cnt 103
CC(=O)NN1C(=O)c2ccc3c4c(ccc(c24)C1=O)C(=O)N(NC(C)=O)C3=O	OX1R antag-1 83 | OX1R HTRF conf 69 | CHO-K1 HTRF cnt 174
Oc1ccc2ccccc2c1N=Nc1ccccn1	OX1R antag-1 86 | OX1R HTRF conf inactive | CHO-K1 HTRF cnt 29
Cc1nc(-c2ccc(C(=O)Nc3cccc(Br)c3)cc2)cs1	OX1R antag-1 88 | OX1R HTRF conf inactive | CHO-K1 HTRF cnt inactive
CC(C)NC(=O)c1ccc2c(c1)S(=O)(=O)c1ccccc1C2=O	OX1R antag-1 152.6 | OX1R HTRF conf inactive | CHO-K1 HTRF cnt 63.2
Cc1ccc(C(=O)Nc2cccc(-c3cn4ccccc4n3)c2)cc1	none
COc1ccc(CCn2c(-c3ccccc3)nc3c(c(=O)c4ccccc4n3C)c2=O)cc1	none (no result: M1 PAM parental, CHO-K1 Ca antag, CHO-K1 Ca ag)
COc1ccccc1C(=O)NCCCCNC(=O)c1ccccc1OC	OX1R antag-1 79.3 | OX1R HTRF conf 59.1 | CHO-K1 HTRF cnt inactive
CN(C)CCOC(=O)c1ccc2c(c1)S(=O)(=O)c1ccccc1C2=O	OX1R antag-1 107.6 | OX1R HTRF conf inactive | CHO-K1 HTRF cnt 57.6
COc1cccc(C(=O)/C(C#N)=N/Nc2cccc(-c3ccnc(C)n3)c2)c1	OX1R antag-1 77 | OX1R HTRF conf inactive | CHO-K1 HTRF cnt 18
CSC1=N/C(=C/c2ccc(-n3cncn3)cc2)C(=O)N1	OX1R antag-1 86 | OX1R HTRF conf inactive | CHO-K1 HTRF cnt 25
O=C(COc1ccc2ccccc2c1)N1CCNCC1	none
CC(=O)NC1C(c2nc3ccccc3s2)=C(c2ccccc2)C(=O)N1c1ccc(C)cc1 (stereo not drawn)	none
COCCNC(=O)C(c1ccc(F)cc1)N(Cc1ccccc1)C(=O)CCC(=O)Nc1nccs1 (stereo not drawn)	OX1R antag-1 78 | OX1R HTRF conf 80 | CHO-K1 HTRF cnt inactive
C=CCCCCCCCCC(=O)NN	none
O=C1N=C(N2C=CC(=C3C=CNC=C3)C=C2)/C(=C/N=NC(=O)c2ccccc2O)S1	OX1R antag-1 108 | OX1R HTRF conf 68 | CHO-K1 HTRF cnt 109
CCCC(=O)OCCNc1cc(SCCC(=O)OC)c2nonc2c1[N+](=O)[O-]	OX1R antag-1 120 | OX1R HTRF conf 64 | CHO-K1 HTRF cnt 79
CC(Sc1nc(-c2ccccc2)cc(C(F)(F)F)n1)C(=O)N1CCCC1 (stereo not drawn)	none
COc1ccc(C(=O)CN2CCN(CCN3C(=O)c4cccc5cccc(c45)C3=O)CC2)cc1	OX1R antag-1 91 | OX1R HTRF conf inactive | CHO-K1 HTRF cnt 21
C=CCSc1nnc2c(n1)OC(c1cccnc1)Nc1ccccc1-2 (stereo not drawn)	OX1R antag-1 78 | OX1R HTRF conf inactive | CHO-K1 HTRF cnt inactive
CC(=O)Nc1ccc(NC(=O)C(C)OC(=O)[C@@H]2CCCN2C(=O)c2cccs2)cc1 (stereo partly drawn)	none
COc1ccc(NS(=O)(=O)c2ccc(-c3coc(C)n3)cc2)cc1	none
CCOC(=O)N1CCC(NC(=S)Nc2ccc3nc(N4CCN(C)CC4)cc(C)c3c2)CC1	OX1R antag-1 105 | OX1R HTRF conf inactive | CHO-K1 HTRF cnt inactive
CCN1C(=O)/C(=C2/SC(C)=C(C)N2CC)SC1=S	OX1R antag-1 96 | OX1R HTRF conf 84 | CHO-K1 HTRF cnt inactive
COc1cc(-c2nccc3cc4c(cc23)OCO4)cc(OC)c1OC	none (no result: CHO parental Ca, OX1R antag-1, OX1R antag-2)
CN(C(=O)COC(=O)CSc1ccc(C(N)=O)cc1[N+](=O)[O-])C1CCS(=O)(=O)C1 (stereo not drawn)	OX1R antag-1 76.9 | OX1R HTRF conf inactive | CHO-K1 HTRF cnt 69.1
CCOC(=O)c1c(C)oc2c1C(=O)c1ccccc1C2=O	OX1R antag-1 85.2 | OX1R HTRF conf 82.0 | CHO-K1 HTRF cnt 47.3
CCOC(=O)c1c(S(=O)(=O)NCC(=O)N2CCN(c3ccccc3)CC2)c(C)n(C)c1C	none
COc1ccc(Cl)cc1NC(=O)c1cnc2n(c1=O)CCS2	none
Cc1noc(C)c1S(=O)(=O)Nc1ccc(O)c2c(=O)cc(-c3ccccc3Cl)oc12	OX1R antag-1 85.2 | OX1R HTRF conf 93.2 | CHO-K1 HTRF cnt inactive
Nc1c(N=Nc2ccccc2F)c(=O)[nH]n1-c1ccccc1	OX1R antag-1 86 | OX1R HTRF conf 67 | CHO-K1 HTRF cnt inactive
